Experimental data published in ChEMBL document CHEMBL4699408, “Synthesis and evaluation of anticancer activity of new 9-acridinyl amino acid derivatives” (RSC Med Chem, 2020).
The source made the active and inactive calls. The calls are words filed in the database; no cut-off is given here.

Tests used:
[1] = biological target: DNA topoisomerase 2-alpha (Homo sapiens, UniProt P11388); test: Inhibition of human topoisomerase 2alpha using supercoiled pNO1 plasmid DNA as substrate incubated for 30 mins by fluorescence based microplate reader analysis
[2] = test system: K562; test: Cytotoxicity against human K562 cells assessed as reduction in cell viability incubated for 72 hrs by MTT assay; type: functional, cell-based; details: K562, 72 h
[3] = test system: A549; test: Cytotoxicity against human A549 cells assessed as reduction in cell viability incubated for 72 hrs by MTT assay; type: functional, cell-based; details: A549, 72 h
[4] = test system: MRC5; test: Cytotoxicity against human MRC5 cells assessed as reduction in cell viability incubated for 72 hrs by MTT assay; type: cell-based; details: MRC5, 72 h
[5] = test system: A549; test: Cell cycle arrest in human A549 cells assessed as accumulation in SubG1 phase by measuring late apoptotic cells with fragmented DNA content at IC50 concentration incubated for 48 hrs by RNaseA/propidium iodide staining based flow cytometry; type: functional
[6] = test system: A549; test: Cell cycle arrest in human A549 cells assessed as accumulation in S phase at IC50 concentration incubated for 24 hrs by RNaseA/propidium iodide staining based flow cytometry; type: functional
[7] = test system: A549; test: Induction of apoptosis in human A549 cells assessed as early apoptotic cells at IC50 concentration after 48 hrs by annexin V-FITC/propidium iodide staining based flow cytometry (reference value: 0.9 %); type: functional
[8] = test system: A549; test: Induction of apoptosis in human A549 cells assessed as late apoptotic cells at IC50 concentration after 48 hrs by annexin V-FITC/propidium iodide staining based flow cytometry (reference value: 0.7 %); type: functional
[9] = test system: DNA; test: Binding affinity to DNA isolated from human A549 cells assessed as intercalating activity at 100 uM after 1 hr by electrophoretic mobility shift assay
Procedure, shortened: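 Genomic DNA isolated from A549 cells (proteinase K/SDS lysis, salt precipitation, ethanol precipitation); 0.5 μg DNA incubated 1 h at room temperature with 100 μM compound in 5 mM Tris-HCl/50 mM NaCl buffer; run on 0.8% agarose gel 4 h at 30 V, GelRed stained; binding read as shift in DNA mobility.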

[10] = Cytotoxicity against unstimulated human blood Leucocytes assessed as cell viability at 6.25 to 100 uM incubated for 24 to 72 hrs by MTT assay; details: leucocyte
[11] = test system: A549; test: Inhibition of colony formation in human A549 cells at IC50 concentration incubated for 48 hrs followed by cell washing and measured after 10 days by crystal violet staining based assay relative to control; type: functional
[12] = test system: A549; test: Cell cycle arrest in human A549 cells assessed as accumulation in G2/M phase at IC50 concentration incubated for 24 hrs by RNaseA/propidium iodide staining based flow cytometry (reference value: 9 %); type: functional
[13] = test system: A549; test: Cell cycle arrest in human A549 cells assessed as accumulation in G2/M phase at IC50 concentration incubated for 48 hrs by RNaseA/propidium iodide staining based flow cytometry (reference value: 11 %); type: functional
[14] = test system: A549; test: Induction of cell cycle arrest in human A549 cells assessed as effect on cell cycle distribution at IC50 concentration incubated for 24 to 48 hrs by RNaseA/propidium iodide staining based flow cytometry; type: functional; details: time hrs 24-48

DNA topoisomerase 2-alpha, sequence (P11388 whole entry): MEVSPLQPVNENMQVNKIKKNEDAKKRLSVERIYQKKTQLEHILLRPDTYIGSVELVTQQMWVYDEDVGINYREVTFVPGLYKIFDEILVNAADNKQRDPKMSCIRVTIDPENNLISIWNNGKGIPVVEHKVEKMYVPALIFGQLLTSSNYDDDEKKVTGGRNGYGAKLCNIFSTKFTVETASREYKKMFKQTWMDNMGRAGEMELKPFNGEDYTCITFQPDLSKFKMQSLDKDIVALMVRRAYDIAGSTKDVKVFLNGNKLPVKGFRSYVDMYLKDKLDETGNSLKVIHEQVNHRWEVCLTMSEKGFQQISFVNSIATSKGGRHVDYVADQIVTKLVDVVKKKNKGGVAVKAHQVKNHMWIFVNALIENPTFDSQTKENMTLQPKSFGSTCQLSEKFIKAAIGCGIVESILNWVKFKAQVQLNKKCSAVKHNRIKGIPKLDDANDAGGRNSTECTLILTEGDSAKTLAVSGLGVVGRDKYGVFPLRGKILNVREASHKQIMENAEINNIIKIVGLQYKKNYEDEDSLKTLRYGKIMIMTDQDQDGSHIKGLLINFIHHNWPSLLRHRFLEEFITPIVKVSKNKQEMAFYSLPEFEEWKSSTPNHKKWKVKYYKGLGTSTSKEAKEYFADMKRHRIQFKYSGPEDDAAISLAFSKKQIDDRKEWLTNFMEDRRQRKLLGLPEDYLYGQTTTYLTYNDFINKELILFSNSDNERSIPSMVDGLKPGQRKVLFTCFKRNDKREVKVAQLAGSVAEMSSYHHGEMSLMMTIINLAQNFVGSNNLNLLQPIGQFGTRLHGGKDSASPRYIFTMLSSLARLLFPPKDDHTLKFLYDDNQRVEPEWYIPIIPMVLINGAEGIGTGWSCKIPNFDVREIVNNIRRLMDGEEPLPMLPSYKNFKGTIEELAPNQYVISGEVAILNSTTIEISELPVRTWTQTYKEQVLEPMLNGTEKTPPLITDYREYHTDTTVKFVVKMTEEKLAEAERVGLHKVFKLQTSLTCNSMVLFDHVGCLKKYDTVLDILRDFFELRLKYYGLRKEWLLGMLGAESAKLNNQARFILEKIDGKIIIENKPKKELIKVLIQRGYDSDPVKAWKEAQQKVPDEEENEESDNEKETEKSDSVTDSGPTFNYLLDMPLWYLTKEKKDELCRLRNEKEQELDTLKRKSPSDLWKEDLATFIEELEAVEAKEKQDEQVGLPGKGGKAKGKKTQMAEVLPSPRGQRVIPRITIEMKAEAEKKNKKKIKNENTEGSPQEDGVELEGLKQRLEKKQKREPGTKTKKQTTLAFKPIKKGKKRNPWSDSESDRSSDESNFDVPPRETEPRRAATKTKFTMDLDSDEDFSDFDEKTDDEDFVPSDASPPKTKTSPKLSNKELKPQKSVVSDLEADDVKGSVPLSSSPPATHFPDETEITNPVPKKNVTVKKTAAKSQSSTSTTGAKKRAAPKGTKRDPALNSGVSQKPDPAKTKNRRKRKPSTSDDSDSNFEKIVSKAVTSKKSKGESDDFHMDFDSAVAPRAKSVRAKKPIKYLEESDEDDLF

IC50 [1] [µM]	SMILES	IC50 [2] [µM]	IC50 [3] [µM]	IC50 [4] [µM]	Activity [5]	Activity [6]	Activity [7] [%]	Activity [8] [%]	Activity [9]	Activity [10]	inhibition (INH) [11] [%]	Activity [12] [%]	Activity [13] [%]	Activity [14]
16	COc1cc(NS(C)(=O)=O)ccc1Nc1c2ccccc2nc2ccccc12 [AMSACRINE]	13.8	22.2	15.4	Active	Active	16.1	2.8	Active	Toxic				
	COC(=O)[C@H](Cc1c[nH]cn1)Nc1c2ccccc2nc2ccccc12	46.1	34.3	65.1										
	CCCOC(=O)CCCCCNc1c2ccccc2nc2ccccc12	75	72.4	58.8										
	COC(=O)CCCCCCCNc1c2ccccc2nc2ccccc12	62.9	62.6	49.8										
14	CCCOC(=O)CCNc1c2ccccc2nc2ccccc12	16.4	6.3	11.6			4.6	2.9	inactive	Non-Toxic	>95	12	19	
16	CCCOC(=O)CCCNc1c2ccccc2nc2ccccc12	21.8	19.3	16.9			12.5	3.8	Active	Non-Toxic	>95	18	29	
	CCOC(=O)CCCCCNc1c2ccccc2nc2ccccc12	34.5	36.3	25.1										
14	CCOC(=O)CCCNc1c2ccccc2nc2ccccc12	11.2	9.5	15.8			11.7	5.4	inactive	Non-Toxic	>95			inactive
	COC(=O)[C@H](Cc1cn(C)c2ccccc12)Nc1c2ccccc2nc2ccccc12	46.6	29.5	56.1										
13	CCOC(=O)CCNc1c2ccccc2nc2ccccc12	19.2	6.15	12.1			3.7	1.2	inactive	Non-Toxic	>95			inactive
	Cn1cc(C[C@H](Nc2c3ccccc3nc3ccccc23)C(=O)O)c2ccccc21	42.4	34.1	47										
	COC(=O)[C@H](Cc1ccccc1)Nc1c2ccccc2nc2ccccc12	40.6	25.7	47.6										
